Hits are enriched below; roughly 2% of the tested compounds scored in any of these assays.
GSTO1 inh – blocks human GSTO1 in RBBP9 counter-screen. hit rate 1.1% among 300,000. inhibition, % at 5.96 µM. P78417. recombinant GSTO1, activity-based probe fluorescence polarization;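 active = inhibition above the campaign mean inhibition plus 3 SD, cut at about 35% in these data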;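 note: 0% = GSTO1-1 with DMSO and 100% = wells lacking GSTO1-1 enzyme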
Target sequence (P78417 whole entry, looked up): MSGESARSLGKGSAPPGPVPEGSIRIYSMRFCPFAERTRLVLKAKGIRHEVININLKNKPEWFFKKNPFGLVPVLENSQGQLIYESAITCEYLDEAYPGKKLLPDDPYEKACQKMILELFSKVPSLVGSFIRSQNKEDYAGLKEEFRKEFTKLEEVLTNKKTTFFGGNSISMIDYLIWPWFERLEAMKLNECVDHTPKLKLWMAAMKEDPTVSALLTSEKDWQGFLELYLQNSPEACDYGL
PP5 inh – inhibitors of human protein phosphatase 5 (PP5); P53041; purified PP5c, OMFP substrate fluorescence; inhibition, % at 6.7 µM; hit rate 0.18% among 320,000;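 active = inhibition above the campaign's mean inhibition across all tested compounds plus 3 SD, cut at about 9.5% in these data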;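 note: 0% = DMSO only and 100% = 100 µM cantharidin control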
Fh CTSL1 inh – cathepsin L1 inhibition, PFM18AAP counter-screen. hit rate 0.49% among 300,000. inhibition, % at 5.96 µM. AID 1906. recombinant F. hepatica cathepsin L1, Z-Leu-Arg-MCA fluorescence;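 active = inhibition above the mean of all tested compounds plus 3 SD, set per screening campaign, cut at about 17% in these data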;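 note: 0% = plate median of test compound wells and 100% = 1 µM Z-Phe-Ala-diazomethylketone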
UCH37 DUB inh – inhibitors of human deubiquitinating enzyme UCH37; Q9Y5K5; purified proteasome/UCH37, Ub-AMC cleavage fluorescence; hit rate 0.33% among 330,000; inhibition, % (test concentration not listed); AID 588478;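 active = mean inhibition over replicate wells above about 20%, limit read from the data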;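 note: 0% = compound-free wells with enzyme and 100% = wells lacking proteasome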
Target sequence (Q9Y5K5 whole entry, looked up): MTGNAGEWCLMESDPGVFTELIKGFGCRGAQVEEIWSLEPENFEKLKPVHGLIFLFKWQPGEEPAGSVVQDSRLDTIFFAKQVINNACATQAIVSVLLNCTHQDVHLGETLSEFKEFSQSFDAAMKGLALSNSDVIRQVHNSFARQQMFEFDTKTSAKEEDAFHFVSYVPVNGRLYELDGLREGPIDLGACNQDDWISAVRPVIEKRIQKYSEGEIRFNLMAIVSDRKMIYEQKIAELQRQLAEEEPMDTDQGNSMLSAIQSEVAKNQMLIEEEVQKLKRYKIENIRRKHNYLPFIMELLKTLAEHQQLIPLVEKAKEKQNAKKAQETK
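Signal – fluorescence, ex 355 nm, em 460 nm · System – Proteasome-bound UCH37 · Input – 0.15 nM proteasome as dispensed · Timing – 30 min preincubation with enzyme, 25 min cleavage at room temperature · Read-out basis – percent inhibition of cleavage signal versus uninhibited and no-proteasome wells · Medium – Tris-HCl pH 7.4 with ATP-MgCl2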
Apaf-1 inh – human Apaf-1 inhibition; reconstituted apoptosome caspase-3 activity, DEVD-Rh110 fluorescence; inhibition, % at 20 µM; hit rate 0.71% among 330,000; AID 489030; active = inhibition of at least 40% at 20 µM;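 note: plate controls were DMSO wells for no effect and DEVD-CHO caspase inhibitor wells for full effect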
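Material: cell-free apoptosome with Apaf-1, procaspase-3 and caspase-9; Buffer or medium: Hepes pH 7.5 with detergent and BSA; Reagent: cytochrome c trigger plus (Z-DEVD)2-Rh110 caspase-3 substrate; Times: compound with Apaf-1, dATP, procaspase-3 30 min, then 50 min reaction, room temperature; Technique: Rh110 fluorescence intensity.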
PAD4 FP inh – blocks human protein arginine deiminase 4; Q9UM07; recombinant PAD4, RCA probe fluorescence polarization; inhibition, % at 6.36 µM; hit rate 0.41% among 330,000;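 active = percent inhibition above a cutoff equal to the mean of all tested compounds plus 3 SD, cut at about 15% in these data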;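 note: 0% = PAD4 with RCA probe and DMSO and 100% = probe without PAD4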
Starred values were filed as active, the others as inactive; · = no result shown.

SMILES	GSTO1 inh	PP5 inh	Fh CTSL1 inh	UCH37 DUB inh	Apaf-1 inh	PAD4 FP inh
NC(=O)c1sc2nc(-c3ccco3)ccc2c1N	2	2	4	-53	-5	-8
COc1cc(NCCCC(C)N)c2ncccc2c1 (configuration not stated)	·	·	·	-1	·	·
Cn1c(=O)c(=O)n(C)c2cc(S(=O)(=O)CCC(=O)Nc3c(F)c(F)c(F)c(F)c3F)ccc21	4	3	3	-4	-2	-4
O=C(Cc1ccc(O)cc1)NCCNC(=S)NCc1ccccc1	23	0	25*	3	-2	1
CC(=O)[C@@H]1[C@@H]2C(=O)N(c3ccc(F)c(Cl)c3)C(=O)[C@@H]2C2c3ccccc3C=CN21 (some centres not stated)	10	4	2	·	72*	-18
COc1ccc(CNc2nc3ccccc3n2CCN2CCCCC2)cc1	-4	-1	-3	2	9	0
Cn1c(=O)oc2cc(S(=O)(=O)NCCc3ccccc3)ccc21	35*	-1	0	4	-6	4
CC(C)S(=O)(=O)C1=NSC2=NC(=O)/C(=C\c3ccc(-c4cccc(C(=O)O)c4)o3)C(=N)N21	·	·	·	22*	·	·
CC(C)C[C@H](NC(=O)N1CCN(c2ccccc2)CC1)C(=O)O	4	0	0	7	-28	-4
CCn1c(SCC(=O)NN=Cc2ccc(C)o2)nnc1-c1ccc(C(C)(C)C)cc1	·	·	·	7	·	·
Cc1ccccc1-n1c(SCc2csc(Nc3ccccc3)n2)nnc1-c1cccnc1	1	4	-3	3	12	-3
O=C(CN1C(=O)S/C(=C\c2cccs2)C1=O)Nc1ccc(O)c(C(=O)O)c1	25	-2	4	21*	·	-2
Nc1ccc(O)c2ccccc12	62*	1	-1	·	68*	10
COc1cccc(-c2cc(C(=O)N3CCc4ccccc4C3)no2)c1	-8	3	2	22*	30	3
Cn1c(CS/C(N)=N/N=C/c2ccccc2)c(Br)c(=O)n1-c1ccccc1	3	0	37*	·	-11	11
Cc1nc2c(ncn2-c2ccccc2)c(=O)n1NC(=O)CN1CCN(C)CC1	-6	0	-1	0	-25	0
CCCCCCC[C@H](N)[C@H](O)C(=O)N(C)[C@@H](CCS(C)=O)C(=O)N[C@@H](Cc1ccc(O)cc1)C(=O)N[C@@H](Cc1ccc(O)cc1)C(=O)O (some centres not stated)	7	88*	-1	-1	0	1
O=C(NN=Cc1cc([N+](=O)[O-])c(N2CCOCC2)cc1N1CCOCC1)c1cccnc1	·	·	·	23*	·	·
COC1=CC2(O)CCCC2=CC1=O (configuration not stated)	5	0	-5	30*	3	-1
COc1cccc2cc(-c3ccccc3)oc12	-5	4	-2	-2	5	3
CN(CCC#N)C(=O)COC(=O)C1c2ccccc2Oc2ccccc21	3	1	-3	0	3	-1
C#CCOCCOCCOCCNc1nc(N2CCN(C(=O)Cn3cc(CCCCN)nn3)CC2)nc(N2CCN(C(=O)Cn3cc(CCCCN)nn3)CC2)n1	3	-7	2	6	11	-1
N/C(CCS(=O)(=O)c1ccc(Cl)cc1)=N\OC(=O)c1ccccc1C(F)(F)F	-1	4	19*	3	-7	5
O=C(O)CNC(=S)NCc1ccccc1	-4	0	-1	·	-2	-4
CSc1ccccc1NC(=O)C1CCN(S(C)(=O)=O)CC1	35*	0	-1	0	-19	-2
SMILES	GSTO1 inh	PP5 inh	Fh CTSL1 inh	UCH37 DUB inh	Apaf-1 inh	PAD4 FP inh
Cc1ccc(-n2c(C)cc(/C=C3\NC(=O)NC3=O)c2C)c(C)c1	3	4	17*	-5	7	-5
CC1S/C(=N/N=Cc2cccc([N+](=O)[O-])c2)NC1=O (configuration not stated)	·	·	·	3	·	·
COc1ccc(C2CC(c3ccccc3)=NN2C(=O)COC(=O)CNC(=O)c2ccccc2)cc1 (configuration not stated)	-33	6	31*	0	-1	-1
Cc1cccc(NS(=O)(=O)c2cc3c(cc2C)N(C)CCO3)c1	7	2	65*	4	-2	4
O=C(CCN1C(=O)C2CC=CCC2C1=O)Nc1cc(C(F)(F)F)ccc1N1CCCC1 (configuration not stated)	36*	0	11	6	-5	1
CCOC(=O)C(C(=O)NCC1CCCO1)C1CCCCC1 (configuration not stated)	8	4	17*	4	14	-8
C#CCOCCOCCOCCNc1nc(N2CCN(C(=O)CCCCCCCCCCNC(=O)[C@H]([C@@H](C)CC)n3cc(CCCCCN)nn3)CC2)nc(N2CCN(C(=O)CCCCCCCCCCNC(=O)[C@@H]([C@H](C)CC)n3cc(CCCCCN)nn3)CC2)n1	2	3	4	·	78*	-4
CC(=O)c1ccc(OCC(=O)N2CCCC2c2ccc3c(c2)OCCCO3)cc1 (configuration not stated)	·	·	·	3	-1	6
O=C(CN1C(=O)c2ccccc2C1=O)Nc1cccc2cccnc12	6	2	-4	4	3	2
COc1ccc(C=Nc2ccc3[nH]ncc3c2)c(O)c1	5	1	-2	-11	31	-15
COc1cc(-c2ccc(NC(C)=O)c(OC)c2)ccc1NC(C)=O	6	0	-2	1	-8	-1
O=C(NN=Cc1ccc(N2CCOCC2)cc1)c1ccc(O)cc1	·	·	·	-19	·	·
COc1cc(C=NNc2nc3ccccc3s2)cc([N+](=O)[O-])c1O	·	·	·	22*	·	·
COc1ccc(OCCn2cc(C=NNC(=O)c3ccncc3)c3ccccc32)cc1	·	·	·	0	·	·
CC(=O)n1cc(N(C(=O)CCl)c2ccc(C)cc2)c2ccccc21	70*	1	-2	1	6	12
Cc1cc2ccccc2n1CCNC(=O)Cc1ccccc1	5	4	-1	3	29	2
O=C(O)/C(=C\c1ccc(Cl)c([N+](=O)[O-])c1)c1ccc(S(=O)(=O)N2CCCCC2)s1	62*	1	-2	·	7	-1
NC(N)=Nc1cc2ccccc2c2ccccc12	-2	0	-4	·	77*	-7
O=C(CN1CCN(c2cccc(Cl)c2)CC1)NCc1ccccc1	-3	0	24*	3	-5	-4
CC(C)C[C@H]1CN=C(Nc2ccccc2)N1CC1CCCCCC1	6	1	20*	-1	29	4
C#CCOCCOCCOCCNc1nc(N2CCN(C(=O)CCCCCCCCCCNC(=O)[C@H]([C@@H](C)CC)n3cc(CCCCCN)nn3)CC2)nc(N2CCN(C(=O)CCCCCCCCCCNC(=O)[C@H]([C@@H](C)CC)n3cc(CCCCN=C(N)N)nn3)CC2)n1	-6	9	10	9	71*	-18
CC(=O)N1c2ccc(S(=O)(=O)N3CCCC3C(=O)Nc3ccc(C)cc3)cc2CC1C (configuration not stated)	6	3	19*	1	4	1
O=C(O)c1ccc(NC(=O)C2C3CCC(C3)C2C(=O)O)cc1 (configuration not stated)	1	2	3	3	-10	2
O=C(CSc1ncn[nH]1)N1CCOCC1	-4	4	60*	0	1	-2
OC(CN1CCN(c2ccccc2)CC1)c1c[nH]c2ccccc12 (configuration not stated)	1	-4	0	24*	17	-7

Screening data from PubChem.
